HKDC1 inhibitor: HKDC1 hexokinase inhibitors, primary screen, biochemical, fluorescence, uHTS | Q2TB90 | inhibition, % at 20 µM | actives 0.16% (n = 340,000) | AID 493160, 2011 | recombinant HKDC1, G6PDH/diaphorase resazurin coupled fluorescence;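 active means inhibition above about 35% when tested at 20 µM, limit read from the data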;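 further: plate controls were DMSO wells with enzyme for no effect and DMSO wells lacking enzyme for full effect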
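Incubation: 90 min at room temperature in dark / Material: recombinant HKDC1 (HK5) hexokinase enzyme, produced in-house / Quantity: enzyme 5 µg/mL final / Compound: one dose of 20 µM, 1% DMSO / Reagent: glucose and ATP substrates / Buffer or medium: Tris pH 8.0 buffer with MgCl2, Tween-20, BSA, BME / Technique: resorufin fluorescence at 613 nm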
CTSL1 counter: Fasciola hepatica cathepsin L1 inhibitors, primary screen, counter-screen for PFM18AAP inhibitor project, biochemical, QFRET, fluorogenic peptide substrate. recombinant F. hepatica cathepsin L1, Z-Leu-Arg-MCA fluorescence. inhibition, % at 5.96 µM. actives 0.49% (n = 300,000);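 active means inhibition above the mean of all tested compounds plus 3 SD, set per screening campaign, cut at about 17% in these data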;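 further: 0% = plate median of test compound wells and 100% = 1 µM Z-Phe-Ala-diazomethylketone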
Diaphorase act: compounds boosting diaphorase resazurin reduction – biochemical, uHTS, resorufin fluorescence, counter-screen for diaphorase-coupled primary assays, primary screen; Diaphorase/resazurin coupled assay, 16 min; active compounds read high; 1 = vehicle wells, 0 = NADH-free wells; activation factor at 20 µM; actives 0.005% (n = 190,000);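 active means diaphorase activity raised at least twofold by the compound at 20 µM; inactive means activation factor below 2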
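Test system: Clostridium kluyveri diaphorase, purified enzyme. Buffer or medium: 50 mM HEPES pH 7.4 buffer plus MgCl2 and Tween 20. Also added: 0.114 mM NADH and 0.1 mM resazurin, final amounts. Dosing: compound 20 µM once, DMSO 1%. Schedule: 16 min enzyme reaction, ambient temperature. Detection: fluorescence of resorufin, 544 nm excitation, 590 nm emission.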
ATG4B inhibitor: ATG4B protease inhibitors, primary screen, biochemical, fluorescence, uHTS; ATG4B cleavage of LC3-PLA2, NBD-HPC fluorescence, 1 h; inhibition, % at 8.33 µM; actives 0.51% (n = 340,000); in the data active means inhibition above about 40%
Target sequence (Q9Y4P1 whole entry, looked up): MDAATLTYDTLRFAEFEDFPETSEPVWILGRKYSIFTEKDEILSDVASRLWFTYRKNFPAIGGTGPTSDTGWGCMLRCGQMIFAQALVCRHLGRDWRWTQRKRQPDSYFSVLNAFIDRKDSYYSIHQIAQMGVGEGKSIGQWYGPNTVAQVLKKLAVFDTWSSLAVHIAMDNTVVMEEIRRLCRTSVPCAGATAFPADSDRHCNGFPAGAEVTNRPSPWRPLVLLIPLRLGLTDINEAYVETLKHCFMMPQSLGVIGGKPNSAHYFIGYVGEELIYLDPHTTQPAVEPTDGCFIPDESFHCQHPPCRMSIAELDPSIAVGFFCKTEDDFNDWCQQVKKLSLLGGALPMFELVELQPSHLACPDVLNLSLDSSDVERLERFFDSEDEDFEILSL
Diaph inh CS: diaphorase inhibitors and chemical oxidizers, primary screen, counter-screen for diaphorase-coupled primary assays, biochemical, uHTS, resorufin fluorescence. diaphorase resazurin-to-resorufin fluorescence, NADH, 16 min; bacterial (C. kluyveri) enzyme, not human. inhibition, % at 20 µM. actives 0.69% (n = 190,000);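 active means primary screen inhibition at 20 µM above a set limit, cut at about 50% in these data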;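 further: plate controls were DMSO with full reaction for no effect and wells lacking NADH for full effect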
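material = Clostridium kluyveri diaphorase enzyme | amount = 0.14 U/mL diaphorase, enzyme working solution | schedule = incubation 16 min, room temperature | detection = fluorescence of resorufin formed from resazurin, Ex 544/Em 590 nm | benchmarks = positive control minus NADH, DMSO neutral control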
* = called active by the depositor. Hits are enriched below; roughly 1.4% of the tested compounds scored in any of these assays.

What do the screens show for `CCOc1ccc(S(=O)(=O)N2CCCC(C(=O)NCc3ccncc3)C2)cc1` (stereo not given)?
HKDC1 inhibitor: -6; CTSL1 counter: -5; ATG4B inhibitor: -1

Results for c1ccc(OCc2nnc3sc(C4COc5ccccc5O4)nn23)cc1 (stereo not given) ?
HKDC1 inhibitor: -4; CTSL1 counter: -5; Diaphorase act: 0.9; ATG4B inhibitor: 8; Diaph inh CS: 11

What do the screens show for `CC(C)(C)CN1CCC(Oc2cccc(C(=O)N3CCNC(=O)C3(C)C)c2)CC1`?
HKDC1 inhibitor: -6; CTSL1 counter: 19*; ATG4B inhibitor: 12

How did COc1cc(NC(C)=O)c2ncccc2c1[N+](=O)[O-] do in these assays?
HKDC1 inhibitor: 16; CTSL1 counter: 3; Diaphorase act: 0.4; ATG4B inhibitor: 0; Diaph inh CS: 61*

What do the screens show for `Cc1ccc(C)c(CN2C(=O)CSc3ccc(C(=O)NCCN4CCOCC4)cc32)c1`?
HKDC1 inhibitor: -4; CTSL1 counter: 10; ATG4B inhibitor: -5

How did CCN(CC)S(=O)(=O)c1ccc(N2CCOCC2)c(NC(=O)CC(C)(C)C)c1 do in these assays?
HKDC1 inhibitor: -5; CTSL1 counter: 0; ATG4B inhibitor: 0

What do the screens show for `Cc1sc2nc(C3CC3)nc(N3CCN(S(=O)(=O)c4ccc(F)cc4)CC3)c2c1C`?
HKDC1 inhibitor: 4; CTSL1 counter: -5; Diaphorase act: 0.8; ATG4B inhibitor: 14; Diaph inh CS: 23

How did N#Cc1c(-c2ccco2)cc(-c2cccnc2)nc1N do in these assays?
HKDC1 inhibitor: 8; CTSL1 counter: 10; Diaphorase act: 0.5; ATG4B inhibitor: -12; Diaph inh CS: 52*

How did Cc1ccc(C(=O)NC(=S)Nc2c(C)ccc3nsnc23)cc1 do in these assays?
HKDC1 inhibitor: 5; CTSL1 counter: -3; Diaphorase act: 0.8; ATG4B inhibitor: 6; Diaph inh CS: 17

Results for O=C(O)c1c2c(nc3ccccc13)/C(=C/c1ccc(OC(F)F)cc1)CCC2 ?
HKDC1 inhibitor: 8; CTSL1 counter: 4; ATG4B inhibitor: -2

How did Cc1cc(C)nc(S/C=C/C(=O)c2ccccc2F)n1 do in these assays?
HKDC1 inhibitor: 1; CTSL1 counter: 5; ATG4B inhibitor: 6

What do the screens show for `Cc1cc(O)c(C=O)c2c1C(=O)Oc1c(CO)c(O)c3c(c1O2)C(O)OC3=O` (stereo not given)?
HKDC1 inhibitor: 37*; CTSL1 counter: 2; Diaphorase act: 0.3; ATG4B inhibitor: 86*; Diaph inh CS: 75*

Results for CCN(CC)C(=O)CSc1nc2c(sc(=S)n2Cc2ccco2)c(=O)n1-c1ccccc1 ?
HKDC1 inhibitor: 1; CTSL1 counter: 2; Diaphorase act: 0.5; ATG4B inhibitor: -11; Diaph inh CS: 51*

How did O=C(NCCN1CCOCC1)c1ccc2c(c1)N(Cc1ccccc1F)C(=O)CS2 do in these assays?
HKDC1 inhibitor: 0; CTSL1 counter: 27*; Diaphorase act: 0.8; ATG4B inhibitor: 10; Diaph inh CS: 15

What do the screens show for `COc1ccc(C(=O)c2c(C(F)(F)F)oc3c2C(=O)c2ccccc2C3=O)cc1`?
HKDC1 inhibitor: 17; CTSL1 counter: 28*; Diaphorase act: 0.9; ATG4B inhibitor: 19; Diaph inh CS: 7

What do the screens show for `COc1ccc(C(=O)N/N=C/c2cc3ccccc3[nH]c2=S)cc1`?
HKDC1 inhibitor: 1; CTSL1 counter: 3; Diaphorase act: 0.5; ATG4B inhibitor: -5; Diaph inh CS: 55*

What do the screens show for `COc1ccc(COCC(O)CN(Cc2ccco2)Cc2ccccc2O)cc1` (stereo not given)?
HKDC1 inhibitor: -7; CTSL1 counter: 2; Diaphorase act: 0.8; ATG4B inhibitor: 8; Diaph inh CS: 24

Results for CCC1=NN(C(=O)c2ccc(Br)cc2)C(O)(c2ccccc2)C1 (stereo not given) ?
HKDC1 inhibitor: -7; CTSL1 counter: 0; Diaphorase act: 0.9; ATG4B inhibitor: 2; Diaph inh CS: 6

Results for COc1ccc(-c2nc(S(=O)(=O)c3ccccc3)c(NCCCN3CCOCC3)o2)cc1 ?
HKDC1 inhibitor: -5; ATG4B inhibitor: 1

Results for CCc1ccc(N2C(=O)CN(Cc3ccccc3)C2=S)cc1 ?
HKDC1 inhibitor: 4; CTSL1 counter: 0; ATG4B inhibitor: 12

What do the screens show for `CCn1cc(C(=O)NCc2ccc3c(c2)OCO3)c(=O)c2cc(S(=O)(=O)N(C)C)ccc21`?
HKDC1 inhibitor: -5; CTSL1 counter: 18*; Diaphorase act: 0.9; ATG4B inhibitor: -12; Diaph inh CS: 10

How did CC(=O)Nc1ccc(NC(=O)C(C)OC(=O)c2cccc(S(=O)(=O)N3CCCCCC3)c2)cc1 (stereo not given) do in these assays?
HKDC1 inhibitor: 2; CTSL1 counter: -2; ATG4B inhibitor: -3

How did CN(C)c1ccc(-c2c(-c3ccc4c(c3)OCO4)noc2-c2ccsc2)cn1 do in these assays?
HKDC1 inhibitor: 3; CTSL1 counter: 0; ATG4B inhibitor: -1

What do the screens show for `Cc1ccc(C(=O)C2=C(O)C(=O)N(Cc3ccco3)C2c2cccc(Cl)c2)o1` (stereo not given)?
HKDC1 inhibitor: 22; CTSL1 counter: 1; ATG4B inhibitor: 14

What do the screens show for `CCC1(CC)C(=O)N(c2ccccc2)C(=N)N(c2ccccc2)C1=O`?
HKDC1 inhibitor: 6; ATG4B inhibitor: -6

Results for CCOC(=O)c1c(-c2ccc(C)o2)csc1NC(=O)COC(=O)c1ccc(NC(N)=O)cc1 ?
HKDC1 inhibitor: 1; CTSL1 counter: 19*; Diaphorase act: 0.9; ATG4B inhibitor: -6; Diaph inh CS: 7

How did CCCCOc1cccc(C(=O)NC(=S)Nc2ccc(Cl)c(C(=O)O)c2)c1 do in these assays?
HKDC1 inhibitor: -13; CTSL1 counter: 2; Diaphorase act: 0.4; ATG4B inhibitor: -7; Diaph inh CS: 62*

What do the screens show for `COc1cc2[nH]c(=S)nc(NC3CCCCCC3)c2cc1OC`?
HKDC1 inhibitor: 6; CTSL1 counter: 0; Diaphorase act: 0.2; ATG4B inhibitor: -11; Diaph inh CS: 75*

Results for CCOC(=O)N1CCN(Cc2ccc(O)c3ncccc23)CC1 ?
HKDC1 inhibitor: -6; CTSL1 counter: -3; Diaphorase act: 0.3; ATG4B inhibitor: -2; Diaph inh CS: 72*

What do the screens show for `Nc1nonc1-c1nc2ccccc2n1CC(=O)N/N=C/c1ccc(-c2cccc(C(=O)O)c2)o1`?
HKDC1 inhibitor: 6; Diaphorase act: 0.5; ATG4B inhibitor: 10; Diaph inh CS: 52*
